Tests used:
Influenza A virus [1] = experiment: Antiviral activity against Influenza A virus A/WSN/33 infected in MDCK cells assessed as reduction in virus-induced cytopathic effect at 100 uM after 40 hrs by Celltiter-Glo assay relative to control; format: functional; conditions: A/WSN/33, MDCK
Outline: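 This was a single-concentration screen at 100 μM in MDCK cells infected with A/WSN/33 at MOI 0.1. CPE protection was read by CellTiter-Glo after 40 h of incubation. The inhibition rate was expressed relative to 1% DMSO (final) negative control, with oseltamivir phosphate as the positive control. Experiments were run in triplicate.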

MDCK = experiment: Cytotoxicity against dog MDCK cells assessed as reduction in cell viability at 100 uM measured after 40 hrs by Celltiter-Glo assay; format: cell-based, Canis lupus familiaris
Outline: (§1)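 Uninfected MDCK cells were grown overnight in 96-well plates with 1% FBS. They were then exposed to increasing compound concentrations, or to a single 100 μM screen, for 40 h, and viability was read by CellTiter-Glo. CC50 is the concentration causing 50% death of uninfected cells.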

[2] = Cytotoxicity against dog MDCK cells assessed as reduction in cell viability measured after 40 hrs by Celltiter-Glo assay; format: cell-based, Canis lupus familiaris; outline: as §1
Influenza A virus [3] = experiment: Antiviral activity against Influenza A virus A/WSN/33 assessed as inhibition of virus-induced cytopathic effect after 40 hrs by Celltiter-Glo assay; format: functional, organism-based; conditions: A/WSN/33, 40 h
Outline: (§2)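 MDCK cells were seeded in 96-well plates, left overnight, then infected with influenza virus at MOI 0.1 and treated with the compound. After 40 h, viability was read by CellTiter-Glo luminescence. 1% DMSO (final) served as the negative control and oseltamivir phosphate as the positive control. IC50 is the concentration that inhibits virus-induced CPE by 50%, taken from dose-response curves in replicate independent experiments.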

[4] = Selectivity index, ratio of CC50 for MDCK cells to IC50 for influenza A virus A/WSN/33; format: toxicity; conditions: dog, read-out: Ratio CC50/IC50
Outline: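 SI was calculated as CC50 (uninfected MDCK, 40 h CellTiter-Glo) divided by IC50 (50% inhibition of A/WSN/33 replication in MDCK, MOI 0.1, 40 h CellTiter-Glo).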

Influenza A virus [5] = experiment: Antiviral activity against Influenza A virus A/Victoria/361/2011(H3N2) infected in MDCK cells assessed as inhibition of virus-induced cytopathic effect after 40 hrs by Celltiter-Glo assay; format: functional, organism-based; outline: as §2
Influenza B virus [6] = experiment: Antiviral activity against Influenza B virus B/Yamagata/16/88(BY) infected in MDCK cells assessed as inhibition of virus-induced cytopathic effect after 40 hrs by Celltiter-Glo assay; format: functional, organism-based; outline: as §2
Influenza B virus [7] = experiment: Antiviral activity against Influenza B virus B/Sichuan/531/2018(BV) infected in MDCK cells assessed as inhibition of virus-induced cytopathic effect after 40 hrs by Celltiter-Glo assay; format: functional, organism-based; outline: as §2
Influenza B virus [8] = experiment: Antiviral activity against Influenza B virus B/Massachusetts/2/2012(BV) infected in MDCK cells assessed as inhibition of virus-induced cytopathic effect after 40 hrs by Celltiter-Glo assay; format: functional, organism-based; outline: as §2
[9] = Cytotoxicity against dog MDCK cells assessed as cell viability at 100 uM measured after 40 hrs by Celltiter-Glo assay relative to control; format: cell-based, Canis lupus familiaris; conditions: read-out: Activity; outline: as §1

| SMILES | inhibition at 100 µM (Influenza A virus [1]) [%] | Activity (MDCK) | CC50 at 40 h [2] [µM] | IC50 (Influenza A virus [3]) [µM] | selectivity ratio [4] | other results |
| --- | --- | --- | --- | --- | --- | --- |
| C[C@@H]1O[C@@H](n2cc(CNC(=O)[C@]34CCC(C)(C)C[C@H]3C3=CC[C@@H]5[C@@]6(C)CC[C@H](O)C(C)(C)[C@@H]6CC[C@@]5(C)[C@]3(C)CC4)nn2)[C@H](O)[C@H](O)[C@H]1O | 75 | Toxic | – | – | – | – |
| CC1(C)CC[C@]2(C(=O)NCc3cn([C@@H]4O[C@H](CO)[C@@H](O[C@H]5O[C@H](CO)[C@@H](O)[C@H](O)[C@H]5O)[C@H](O)[C@H]4O)nn3)CC[C@]3(C)C(=CC[C@@H]4[C@@]5(C)CC[C@H](O)C(C)(C)[C@@H]5CC[C@]43C)[C@@H]2C1 | – | Non-Toxic | – | – | – | – |
| CC(=O)OC[C@H]1O[C@@H](n2cc(CNC(=O)[C@]34CCC(C)(C)C[C@H]3C3=CC[C@@H]5[C@@]6(C)CC[C@H](O)C(C)(C)[C@@H]6CC[C@@]5(C)[C@]3(C)CC4)nn2)[C@H](OC(C)=O)[C@@H](OC(C)=O)[C@H]1OC(C)=O | 75 | Toxic | – | – | – | – |
| CC(=O)OC[C@H]1O[C@@H](O[C@H]2[C@H](OC(C)=O)[C@@H](OC(C)=O)[C@H](n3cc(CNC(=O)[C@]45CCC(C)(C)C[C@H]4C4=CC[C@@H]6[C@@]7(C)CC[C@H](O)C(C)(C)[C@@H]7CC[C@@]6(C)[C@]4(C)CC5)nn3)O[C@@H]2COC(C)=O)[C@H](OC(C)=O)[C@@H](OC(C)=O)[C@H]1OC(C)=O | – | Non-Toxic | – | – | – | – |
| CC(=O)O[C@@H]1[C@@H](OC(C)=O)[C@H](OC(C)=O)CO[C@H]1n1cc(CNC(=O)[C@]23CCC(C)(C)C[C@H]2C2=CC[C@@H]4[C@@]5(C)CC[C@H](O)C(C)(C)[C@@H]5CC[C@@]4(C)[C@]2(C)CC3)nn1 | – | Non-Toxic | – | – | – | – |
| CCOC(=O)C1=C[C@@H](OC(CC)CC)[C@H](NC(C)=O)[C@@H](N)C1 [OSELTAMIVIR PHOSPHATE] | – | – | > 100 | 1.82 | > 54.9 | IC50 (Influenza A virus [5]): > 100 µM; IC50 (Influenza B virus [6]): 23.4 µM; IC50 (Influenza B virus [7]): > 100 µM; IC50 (Influenza B virus [8]): > 100 µM |
| CC1(C)CC[C@]2(C(=O)NCc3cn([C@@H]4OC[C@H](O)[C@H](O)[C@H]4O)nn3)CC[C@]3(C)C(=CC[C@@H]4[C@@]5(C)CC[C@H](O)C(C)(C)[C@@H]5CC[C@]43C)[C@@H]2C1 | > 75 | Non-Toxic | > 100 | 12.9 | > 7.73 | viability at 40 h, 100 µM [9]: > 75% |
| CC(=O)OC[C@H]1O[C@H](n2cc(CNC(=O)[C@]34CCC(C)(C)C[C@H]3C3=CC[C@@H]5[C@@]6(C)CC[C@H](O)C(C)(C)[C@@H]6CC[C@@]5(C)[C@]3(C)CC4)nn2)[C@@H](OC(C)=O)[C@@H](OC(C)=O)[C@@H]1OC(C)=O | > 75 | Non-Toxic | > 100 | 7.22 | > 13.8 | viability at 40 h, 100 µM [9]: > 75% |
| CC(=O)OC[C@H]1O[C@@H](n2cc(CNC(=O)[C@]34CCC(C)(C)C[C@H]3C3=CC[C@@H]5[C@@]6(C)CC[C@H](O)C(C)(C)[C@@H]6CC[C@@]5(C)[C@]3(C)CC4)nn2)[C@H](OC(C)=O)[C@@H](OC(C)=O)[C@@H]1O[C@@H]1O[C@H](COC(C)=O)[C@@H](OC(C)=O)[C@H](OC(C)=O)[C@H]1OC(C)=O | – | Non-Toxic | – | – | – | – |
| CC(=O)OC[C@H]1O[C@@H](n2cc(CNC(=O)[C@]34CCC(C)(C)C[C@H]3C3=CC[C@@H]5[C@@]6(C)CC[C@H](O)C(C)(C)[C@@H]6CC[C@@]5(C)[C@]3(C)CC4)nn2)[C@H](OC(C)=O)[C@@H](OC(C)=O)[C@@H]1OC(C)=O | – | Non-Toxic | – | – | – | – |
| CC1(C)CC[C@]2(C(=O)O)CC[C@]3(C)C(=CC[C@@H]4[C@@]5(C)CC[C@H](O)C(C)(C)[C@@H]5CC[C@]43C)[C@@H]2C1 [OLEANOLIC_ACID] | – | – | > 100 | 72.2 | > 1.38 | – |
